33 molecules from ChEMBL document CHEMBL4364248, “Discovery of 1,2,4-oxadiazole-Containing hydroxamic acid derivatives as histone deacetylase inhibitors potential application in cancer therapy” (Eur J Med Chem, 2019) can be followed below.

One assay relates to Raji. The assay can be described thus: Antiproliferative activity against human Raji cells after 72 hrs by MTT assay. In kind it is functional, cell-based.
The target in a further assay is Histone deacetylase 1 (Homo sapiens, UniProt Q13547). The assay can be described thus: Inhibition of recombinant full length HDAC1 (unknown origin) using Ac-peptide-AMC as substrate at 100 nM after 1 hr by fluorescence assay relative to control. In outline:
(§1)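 Full-length recombinant HDAC1 or HDAC6 was incubated with compound, trypsin and Ac-peptide-AMC substrate for 1 h at room temperature. Fluorescence was read at ex 355/em 460 nm. Inhibition was calculated against the DMSO vehicle control.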

In assay [1] the target is T1, Protein deacetylase HDAC6 (Homo sapiens) (UniProt Q9UBN7).
T1 sequence (whole entry): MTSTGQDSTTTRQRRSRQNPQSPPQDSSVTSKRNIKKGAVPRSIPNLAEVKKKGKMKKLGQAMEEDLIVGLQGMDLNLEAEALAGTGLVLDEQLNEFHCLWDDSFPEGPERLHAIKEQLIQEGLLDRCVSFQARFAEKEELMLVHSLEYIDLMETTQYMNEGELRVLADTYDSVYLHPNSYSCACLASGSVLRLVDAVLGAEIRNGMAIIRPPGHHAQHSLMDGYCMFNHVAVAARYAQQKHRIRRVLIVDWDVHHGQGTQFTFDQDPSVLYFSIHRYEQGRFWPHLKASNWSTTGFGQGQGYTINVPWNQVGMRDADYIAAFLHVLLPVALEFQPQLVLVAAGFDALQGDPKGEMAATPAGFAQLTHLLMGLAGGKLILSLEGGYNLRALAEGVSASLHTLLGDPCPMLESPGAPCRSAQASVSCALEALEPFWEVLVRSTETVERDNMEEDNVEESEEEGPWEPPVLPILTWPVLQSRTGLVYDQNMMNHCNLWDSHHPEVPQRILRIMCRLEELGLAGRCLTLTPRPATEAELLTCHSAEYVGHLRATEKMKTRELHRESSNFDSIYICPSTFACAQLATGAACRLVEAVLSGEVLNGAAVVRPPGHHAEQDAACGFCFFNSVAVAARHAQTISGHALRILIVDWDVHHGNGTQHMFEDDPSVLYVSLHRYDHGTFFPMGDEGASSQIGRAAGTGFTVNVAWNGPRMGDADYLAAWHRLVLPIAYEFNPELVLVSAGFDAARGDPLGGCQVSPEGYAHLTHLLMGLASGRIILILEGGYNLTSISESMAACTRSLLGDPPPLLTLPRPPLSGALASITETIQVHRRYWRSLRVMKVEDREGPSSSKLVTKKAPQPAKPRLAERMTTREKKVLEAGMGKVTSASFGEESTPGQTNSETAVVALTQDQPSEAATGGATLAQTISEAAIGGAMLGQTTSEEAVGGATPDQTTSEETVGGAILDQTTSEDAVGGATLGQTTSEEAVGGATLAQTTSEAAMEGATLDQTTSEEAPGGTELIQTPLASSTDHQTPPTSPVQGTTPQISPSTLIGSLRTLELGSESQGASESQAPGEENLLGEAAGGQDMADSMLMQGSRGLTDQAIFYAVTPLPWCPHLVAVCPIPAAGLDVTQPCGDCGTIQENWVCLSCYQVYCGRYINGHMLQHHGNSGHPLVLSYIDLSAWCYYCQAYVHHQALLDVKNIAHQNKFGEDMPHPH
As to the kind of experiment: Inhibition of recombinant full length HDAC6 (unknown origin) using Ac-peptide-AMC as substrate at 100 nM after 1 hr by fluorescence assay relative to control. An outline of the steps:
as §1

Sequence of Histone deacetylase 1 (Q13547 whole entry): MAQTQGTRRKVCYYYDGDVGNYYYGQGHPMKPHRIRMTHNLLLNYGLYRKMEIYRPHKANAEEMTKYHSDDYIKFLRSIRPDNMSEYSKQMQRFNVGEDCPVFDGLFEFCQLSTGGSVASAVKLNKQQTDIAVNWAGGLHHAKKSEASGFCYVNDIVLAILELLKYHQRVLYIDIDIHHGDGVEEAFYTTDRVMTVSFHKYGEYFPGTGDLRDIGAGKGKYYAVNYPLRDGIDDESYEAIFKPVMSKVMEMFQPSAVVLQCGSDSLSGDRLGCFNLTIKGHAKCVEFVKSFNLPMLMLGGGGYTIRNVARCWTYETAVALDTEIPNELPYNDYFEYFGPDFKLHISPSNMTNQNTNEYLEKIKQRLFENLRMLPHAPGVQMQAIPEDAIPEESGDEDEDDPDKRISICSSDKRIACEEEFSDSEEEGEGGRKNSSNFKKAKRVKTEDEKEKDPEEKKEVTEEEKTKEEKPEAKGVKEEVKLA

With `CN(Cc1nc(C2CCN(Cc3ccc(F)cc3Cl)CC2)no1)c1ncc(C(=O)NO)cn1`, it took 116 nM to reach half-maximal inhibition with Raji (IC50). Besides, the inhibition on Histone deacetylase 1 was found to be 73%; in assay [1] it was 49%.

Regarding `CCCN1CCC(c2noc(COc3ccc(CCC(=O)NO)cc3)n2)CC1`, the inhibition at Histone deacetylase 1 was found to be 5%; in assay [1], 13%.

As for `O=C(Cc1ccc(OCc2nc(C3CCN(Cc4ccccc4)CC3)no2)cc1)NO`, the inhibition on Histone deacetylase 1 is 18%; in assay [1], 35%.

In the case of `CN(Cc1nc(C2CCN(Cc3ccc(C#N)cc3)CC2)no1)c1ncc(C(=O)NO)cn1`, the IC50 with Raji was 117 nM. Besides, the inhibition is 68% on Histone deacetylase 1 and 38% in assay [1].

On to `O=C(CCc1ccc(OCc2nc(C3CCN(Cc4ccccc4)CC3)no2)cc1)NO`, for which the results for the inhibition (at Histone deacetylase 1; in assay [1]) were 11% and 22%, respectively.

On to `O=C(/C=C/c1ccc(OCc2nc(C3CCN(Cc4ccc(F)c(F)c4)CC3)no2)cc1)NO`, for which the values for the inhibition (at Histone deacetylase 1; in assay [1]) were 17% and 60%, respectively.

Take `CCCN1CCC(c2noc(COc3ccc(/C=C/C(=O)NO)cc3)n2)CC1`: the inhibition was 40% at Histone deacetylase 1 and 69% in assay [1].

Regarding `O=C(/C=C/c1ccc(OCc2nc(C3CCN(Cc4ccccc4Cl)CC3)no2)cc1)NO`, the values for the inhibition (on Histone deacetylase 1; in assay [1]) were 8% and 59%, respectively.

`O=C(/C=C/c1ccc(OCc2nc(C3CCN(Cc4ccc(F)cc4)CC3)no2)cc1)NO`: the inhibition stood at 38% at Histone deacetylase 1 and 75% in assay [1].

As for `O=C(/C=C/c1ccc(OCc2nc(C3CCN(Cc4ccc(F)cc4F)CC3)no2)cc1)NO`, the results for the inhibition (at Histone deacetylase 1; in assay [1]) were 35% and 74%, respectively.

The molecule `Cc1ccc(CN2CCC(c3noc(CN(C)c4ncc(/C=C/C(=O)NO)cn4)n3)CC2)cc1` yielded an IC50 with Raji of 292 nM. Further, the inhibition at Histone deacetylase 1 is 61%; in assay [1], 60%.

`Cc1ccccc1CN1CCC(c2noc(COc3ccc(/C=C/C(=O)NO)cc3)n2)CC1`: the figures for the inhibition (on Histone deacetylase 1; in assay [1]) were 14% and 68%, respectively.

On to `C=CCN1CCC(c2noc(COc3ccc(CCC(=O)NO)cc3)n2)CC1`, for which the results for the inhibition (at Histone deacetylase 1; in assay [1]) were 4% and 15%, respectively.

In the assay on Raji, `CN(Cc1nc(C2CCN(Cc3ccccc3)CC2)no1)c1ncc(/C=C/C(=O)NO)cn1` gave an IC50 of 547 nM. Moreover, the values for the inhibition (on Histone deacetylase 1; in assay [1]) were 65% and 55%, respectively.

Turning to `CN(Cc1nc(C2CCN(Cc3ccccc3F)CC2)no1)c1ncc(C(=O)NO)cn1`, inhibition in the assay with Raji was half-maximal at 98.6 nM (IC50). The inhibition turned out to be 84% at Histone deacetylase 1 and 44% in assay [1].

Regarding `O=C(/C=C/c1ccc(OCc2nc(C3CCN(Cc4ccccc4F)CC3)no2)cc1)NO`, the inhibition on Histone deacetylase 1 was determined as 31%; in assay [1], 68%.

With `O=C(NO)c1ccc(OCc2nc(C3CCN(Cc4ccccc4)CC3)no2)cc1`, the inhibition was determined as 29% on Histone deacetylase 1 and 66% in assay [1].

In the assay on Raji, `CN(Cc1nc(C2CCN(Cc3ccc(F)cc3)CC2)no1)c1ncc(C(=O)NO)cn1` registered a half-inhibitory concentration (IC50) of 22 nM. In addition, the inhibition on Histone deacetylase 1 stood at 92%; in assay [1], 65%.

Turning to `O=C(/C=C/c1ccc(OCc2nc(C3CCN(Cc4ccc(Br)cc4)CC3)no2)cc1)NO`, the inhibition on Histone deacetylase 1 stood at 6%; in assay [1], 58%.

With `CN(Cc1nc(C2CCN(Cc3ccc(C(F)(F)F)cc3)CC2)no1)c1ncc(C(=O)NO)cn1`, in the assay with Raji, it took 207 nM to reach half-maximal inhibition (IC50). For the same molecule, the figures for the inhibition (on Histone deacetylase 1; in assay [1]) were 62% and 30%, respectively.

As for `O=C(/C=C/c1ccc(OCc2nc(C3CCN(Cc4ccccc4)CC3)no2)cc1)NO`, the inhibition at Histone deacetylase 1 came out at 35%; in assay [1] it was 71%.

As for `Cc1ccc(CN2CCC(c3noc(COc4ccc(CCC(=O)NO)cc4)n3)CC2)cc1`, the inhibition is 12% at Histone deacetylase 1 and 28% in assay [1].

Take `CN(Cc1nc(C2CCN(Cc3ccccc3)CC2)no1)c1ncc(C(=O)NO)cn1`: 27.6 nM corresponded to half-maximal inhibition with Raji (IC50). Besides, the inhibition on Histone deacetylase 1 was determined as 96%; in assay [1], 63%.

In the case of `Cc1cccc(CN2CCC(c3noc(CN(C)c4ncc(C(=O)NO)cn4)n3)CC2)c1`, it took 47.3 nM to reach half-maximal inhibition in the assay with Raji (IC50). For the same molecule, the values for the inhibition (at Histone deacetylase 1; in assay [1]) were 93% and 54%, respectively.

Turning to `C=CCN1CCC(c2noc(COc3ccc(/C=C/C(=O)NO)cc3)n2)CC1`, the inhibition at Histone deacetylase 1 was 34%; in assay [1] it was 66%.

Turning to `O=C(/C=C/c1ccc(OCc2nc(C3CCN(Cc4cccc(F)c4)CC3)no2)cc1)NO`, the inhibition on Histone deacetylase 1 was 35%; in assay [1] it was 73%.

Take `CN(Cc1nc(C2CCN(Cc3ccc(F)cc3F)CC2)no1)c1ncc(C(=O)NO)cn1`: the IC50 in the assay on Raji worked out at 34.3 nM. The inhibition on Histone deacetylase 1 is 88%; in assay [1] it was 66%.

On to `O=C(/C=C/c1ccc(OCc2nc(C3CCN(Cc4ccccc4[N+](=O)[O-])CC3)no2)cc1)NO`, for which the inhibition at Histone deacetylase 1 was 19%; in assay [1] it was 63%.

For the molecule `CN(Cc1nc(C2CCN(Cc3ccccc3Cl)CC2)no1)c1ncc(C(=O)NO)cn1`, it took 48.3 nM to reach half-maximal inhibition with Raji (IC50). The figures for the inhibition (at Histone deacetylase 1; in assay [1]) were 93% and 55%, respectively.

For the molecule `COc1ccc(CN2CCC(c3noc(COc4ccc(/C=C/C(=O)NO)cc4)n3)CC2)cc1`, the inhibition at Histone deacetylase 1 was found to be 36%; in assay [1], 75%.

For `N#Cc1ccccc1CN1CCC(c2noc(COc3ccc(/C=C/C(=O)NO)cc3)n2)CC1`, the inhibition at Histone deacetylase 1 worked out at 36%; in assay [1], 65%.

On to `Cc1cccc(CN2CCC(c3noc(COc4ccc(/C=C/C(=O)NO)cc4)n3)CC2)c1`, for which the figures for the inhibition (at Histone deacetylase 1; in assay [1]) were 25% and 73%, respectively.

In the case of `Cc1ccc(CN2CCC(c3noc(COc4ccc(/C=C/C(=O)NO)cc4)n3)CC2)cc1`, the values for the inhibition (at Histone deacetylase 1; in assay [1]) were 32% and 76%, respectively.
